Bioassay records: PubChem, Johns Hopkins Ion Channel Center
MrgX1 ag = agonists of human MrgX1 receptor; MrgX1-HEK293 cells, Fluo-4 calcium fluorescence, agonist mode; stronger effect = higher value; B-score at 10 µM; hit rate 0.44% among 310,000; AID 588627;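 active means calcium response B-score plate-corrected fluorescence ratio at least 3 library SD, with starting fluorescence B-score inside 5 SD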
Target sequence (Q96LB2 whole entry, looked up): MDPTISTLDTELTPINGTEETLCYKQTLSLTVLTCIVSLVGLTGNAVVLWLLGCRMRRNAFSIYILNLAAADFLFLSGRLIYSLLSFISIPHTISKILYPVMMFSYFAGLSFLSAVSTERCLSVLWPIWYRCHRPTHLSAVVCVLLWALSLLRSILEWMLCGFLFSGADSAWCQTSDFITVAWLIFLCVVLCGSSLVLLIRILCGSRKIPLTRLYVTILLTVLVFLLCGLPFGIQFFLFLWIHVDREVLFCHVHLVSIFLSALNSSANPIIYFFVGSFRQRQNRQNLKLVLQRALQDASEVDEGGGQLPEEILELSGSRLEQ
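Test system: HEK293 cells stably expressing human MrgX1 receptor; Input: fifteen thousand cells per well; Dosing: compound delivered in addition one of three; Schedule: overnight seeding, then 1 h dark dye loading; Technique: Fluo-4 NW calcium fluorescence; Measure: B-scored fluorescence response ratio; Controls: positive and negative controls per plate.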
MrgX1 antagonist = antagonists of human MrgX1 receptor. MRGX1-HEK293 calcium flux, Fluo-4, BAM8-22 antagonism; stronger effect = lower value. B-score at 10 µM. hit rate 1.3% among 310,000. AID 588676;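 active means calcium-response B-score plate-corrected more than 3 library SD below zero, starting fluorescence within 5 deviations, no agonist response on first addition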;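 further: peak minus trough fluorescence over baseline after final BAM8-22 challenge near maximal dose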
RGS4 block = inhibitors of human RGS4; hit rate 0.45% among 310,000; P49798; AID 463165; HEK293 M3R/RGS4 inducible, Fluo-4 calcium flux; stronger effect = higher value; triggered by carbachol at its EC20; B-score at 10 µM;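 active means B-score, a plate-corrected calcium signal, over three deviations above library mean, with baseline fluorescence within five deviations of library mean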;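 further: RGS4 expression induced by doxycycline in cells with stable M3 receptor; B-score is computed from the integrated fluorescence ratio over baseline after carbachol; higher B-score means a larger calcium signal and so more RGS4 inhibition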
Target sequence (P49798 whole entry, looked up): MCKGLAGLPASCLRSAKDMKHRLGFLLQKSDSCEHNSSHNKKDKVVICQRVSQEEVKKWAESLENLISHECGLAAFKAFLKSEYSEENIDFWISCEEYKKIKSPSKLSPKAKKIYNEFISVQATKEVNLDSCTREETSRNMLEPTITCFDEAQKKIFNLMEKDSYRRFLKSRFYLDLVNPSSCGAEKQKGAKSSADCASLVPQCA
MrgX1 PAM = human MrgX1 positive allosteric modulation, primary screen. hit rate 0.63% among 310,000. Q96LB2. AID 588675. MrgX1-HEK293, Fluo-4 calcium flux, FDSS; stronger effect = higher value. B-score at 10 µM;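 active means plate-corrected calcium response at least 3 library SD above typical, normal starting fluorescence, not activating the receptor alone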;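 further: compound read alongside a low EC10 to EC30 dose of BAM8-22 agonist; peak minus trough fluorescence over baseline measured at the second addition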
RGS4 pot = potentiators or activators of RGS4. B-score at 10 µM. HEK293 M3R/inducible RGS4, carbachol calcium flux Fluo4; stronger effect = lower value. hit rate 0.92% among 310,000;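 active means B-score of the integrated calcium signal more than 4 SD below the library mean, with starting fluorescence not abnormally high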;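 further: negative B-score means reduced calcium response which marks RGS4 activation or potentiation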
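Detection: kinetic calcium fluorescence imaging with Fluo4-AM dye, 2 µM / Material: HEK293 cells with stable M3R and inducible RGS4 / Schedule: recording 10 s baseline at 1 Hz, 100 s post-agonist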
RGS4 block valid = RGS4 inhibitor validation. shares compounds with RGS4 block. HEK293 M3R/RGS4, carbachol calcium Fluo-4 fluorescence; carbachol added at its EC20; 0 = buffer wells, 100 = carbachol control. calcium response, % at 10 µM. hit rate 65% among 1,700. AID 492999;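 active means duplicate-averaged calcium response above the buffer-only control mean plus 5 SD of those controls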;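 further: integrated fluorescence ratio F max minus min over baseline F0; higher response in RGS4-induced cells means RGS4 inhibition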
M3R Ca ctr = counter-screen for RGS4 inhibitors: effect in non-induced cells. shares compounds with RGS4 block. HEK293 M3R non-induced, carbachol calcium Fluo-4; submaximal (EC20) carbachol stimulus; buffer wells 0%, carbachol control wells 100%. activity (percent), % at 10 µM. hit rate 20% among 1,900. AID 493000; call rule not given here;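 further: RGS4 induction absent so cells express M3R without RGS4; higher means more calcium signal and flags a non-specific hit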
M3R basal Ca ctr = second RGS4 inhibitor counter-screen in uninduced cells lacking carbachol; shares compounds with RGS4 block; HEK293 M3R/RGS4 non-induced, Fluo-4 calcium, no carbachol; normalised: buffer wells 0%, carbachol wells 100%; calcium response (agonist-mode artifact), % at 10 µM; hit rate 22% among 1,900; AID 493001;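 active means duplicate-averaged calcium rise in uninduced cells above buffer wells' mean plus 5 SD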
MrgX1 ag reconf = human MrgX1 agonism, re-confirmation screen | shares compounds with MrgX1 ag | MrgX1-HEK293, Fluo-4 calcium fluorescence, FDSS | activation, % at 10 µM | hit rate 78% among 600;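 active means calcium signal rise, corrected for plate position, at least 3 library SD high, with starting brightness within 5 such deviations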
MrgX1 PAM conf = human MrgX1 positive allosteric modulation, re-confirmation | shares compounds with MrgX1 PAM | MrgX1-HEK293, Fluo-4 calcium fluorescence, FDSS | activation (ratio percentage), % at 10 µM | hit rate 13% among 1,200 | AID 602413;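 active means ratio at least 3 SD above the weak peptide control, stable starting fluorescence, no direct agonism earlier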;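 further: compound followed by low BAM8-22 agonist challenge near EC20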
HEK293 Ca flux = MrgX1 antagonist counter-screen hit in parental HEK293 cells | shares compounds with MrgX1 antagonist | Fluo-4 calcium fluorescence, FDSS | fluorescence ratio F(max-min)/F0 at 10 µM | hit rate 2% among 4,000;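 active means duplicate-averaged calcium fluorescence ratio at least three times the standard deviation of buffer wells, a nonspecific response in parental cells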
HEK293 Ca counter = activity in parental HEK293 cells without MrgX1; shares compounds with MrgX1 antagonist; parental HEK293 calcium flux, Fluo-4 fluorescence ratio; stronger effect = higher value; fluorescence ratio F(max-min)/F0 at 10 µM; hit rate 0.4% among 4,000; AID 624114;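 active means calcium fluorescence ratio, averaged over duplicates, at least 3 SD of the buffer-well ratio, meaning a nonspecific response in receptor-free cells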;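 further: untransfected parental HEK293 lacking MrgX1 used as counterscreen for MrgX1 allosteric activators; fluorescence change taken during the second addition on a kinetic imager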
HEK293 Ca cntr2 = activity in parental HEK293 cells lacking MrgX1 receptor | Fluo-4 calcium fluorescence (FDSS); stronger effect = higher value | hit rate 8.7% among 4,000 | shares compounds with MrgX1 antagonist | AID 624115 | fluorescence ratio F(max-min)/F0 at 10 µM;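 active means calcium fluorescence ratio at least three times the spread of buffer wells, meaning a non-specific response in parental cells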
Hits are given with their value; . = inactive; / = no result shown; ! = repeats disagree. Compounds with a hit are over-represented: about 3.5% of the library has one in this group of screens.

SMILES | MrgX1 ag | MrgX1 antagonist | RGS4 block | MrgX1 PAM | RGS4 pot | HEK293 Ca flux | HEK293 Ca counter | HEK293 Ca cntr2 | others
CCOc1ccc(NC2=NCCCS2)cc1 | . | . | . | . | . | / | / | /
Cn1cccc1/C=C1/C(=O)NC(=S)N(Cc2ccc(F)cc2)C1=O | . | . | 7.2 | 7 | . | / | / | / | RGS4 block valid=.;M3R Ca ctr=.;M3R basal Ca ctr=.
O=c1[nH]c(=O)n(-c2ccc(F)cc2)c(O)c1/C=C1\C=Nc2ccccc21 | . | . | . | . | . | / | / | /
CNCCc1ccc(O)c(O)c1 | 42.9 | . | . | . | . | . | . | . | MrgX1 ag reconf=116.0%
C[C@H]1OC[C@@H](C[N+](C)(C)C)O1 | 112 | . | . | . | . | . | . | 107 | MrgX1 ag reconf=549.9%
O=C1NC(=O)C2(Cc3cc([N+](=O)[O-])ccc3N3CCN(C(=O)c4ccccc4)CC32)C(=O)N1 (stereo unspecified) | . | . | . | . | . | / | / | /
O=C1NC(=O)N(c2ccccc2)C(=O)/C1=C\c1ccc([N+](=O)[O-])s1 | . | . | . | . | . | / | / | /
C#CCOC(=O)C1=CCCN(C)C1 | 89.9 | . | / | . | / | . | . | 54.2 | MrgX1 ag reconf=281.1%
CN1CC(C(=O)c2cccs2)C(c2ccc(Cl)cc2)C1 (stereo unspecified) | . | . | . | . | . | / | / | /
CC1=C(C(=O)OC(C)C)[C@]2(C(=O)N(CC(N)=O)c3ccccc32)C(C#N)=C(N)O1 | . | . | . | . | . | / | / | /
CC1(C)CN=C(NCc2ccccc2)S1 | . | . | . | 6.44 | . | . | . | . | MrgX1 PAM conf=.
CC1OC(C[N+](C)(C)C)CC1O (stereo unspecified) | 79.7 | . | / | . | / | . | . | 104 | MrgX1 ag reconf=501.5%
Cc1cc(C)n(-c2ccc(NN=C(C#N)C#N)cc2)n1 | 87.8 | . | . | . | . | . | . | 56.4 | MrgX1 ag reconf=214.5%
COc1cc(C(C)=O)ccc1OC(=O)N(C)c1ccccc1 | . | . | . | . | . | / | / | /
COc1ccc(N2C(=O)NC(=O)/C(=C/c3ccc([N+](=O)[O-])s3)C2=O)cc1 | . | . | 6.07 | . | . | / | / | / | RGS4 block valid=16.0%;M3R Ca ctr=.;M3R basal Ca ctr=.
Cc1cc(/C=C2\C(=O)NC(=S)N(C)C2=O)c(C)n1C1CCCCC1 | . | . | . | . | . | / | / | /
c1ccc(CN2CCNCC2)nc1 | . | . | . | . | . | / | / | /
Cc1ccc2c(c1Cl)NC(C(=O)O)C1CC(Sc3ccccc3[N+](=O)[O-])C(Cl)C21 (stereo unspecified) | . | . | . | . | . | / | / | /
CC1(C)C2([N+](=O)[O-])CN3CC1([N+](=O)[O-])CN(C2)C3c1ccccn1 (stereo unspecified) | . | . | . | . | . | / | / | /
C=C1C(=O)O[C@@H]2C[C@@H](C)[C@@H]3C=CC(=O)[C@@]3(C)[C@@H](O)[C@H]12 | . | . | 5.18 | . | . | / | / | / | RGS4 block valid=35.0%;M3R Ca ctr=.;M3R basal Ca ctr=.
O=C(CCCN1CCC2(CC1)C(=O)NCN2c1ccccc1)c1ccc(F)cc1 | 76.4 | . | . | . | . | . | . | 99.1 | MrgX1 ag reconf=542.2%
COC(=O)C1=C(c2cc3ccccc3s2)C[C@@H]2CC[C@H]1N2C(=O)NCCS(C)=O (stereo partly specified) | . | . | . | . | . | / | / | /
[N-]=[N+]=CC(=O)OC[C@H](N)C(=O)O | . | . | . | . | . | / | / | /
O=c1c2ccccc2nc(C[n+]2ccccc2)n1-c1cccc(C(F)(F)F)c1 | . | . | . | . | . | / | / | /
CCC(C)n1c(O)c(/C=N/N2CCOCC2)c(=O)[nH]c1=S (stereo unspecified) | . | . | . | . | . | / | / | /
SMILES | MrgX1 ag | MrgX1 antagonist | RGS4 block | MrgX1 PAM | RGS4 pot | HEK293 Ca flux | HEK293 Ca counter | HEK293 Ca cntr2 | others
Cc1nn(Cc2ccccc2)c(C)c1C(=O)NCc1ccccc1 | . | . | . | . | . | / | / | /
CN(C)C1(CNC(=O)Nc2ccc(Cl)c(Cl)c2)CCCCC1 | 29.7 | . | . | . | . | . | . | . | MrgX1 ag reconf=.
CC(=O)OCC[N+](C)(C)C | 134 | . | . | . | -7.55! | . | . | 108 | MrgX1 ag reconf=557.5%
C/C1=C\[C@@H](C)C/C=C/[C@H]2[C@@H]3O[C@]3(C)[C@@H](C)[C@H]3[C@H](Cc4c[nH]c5ccccc45)NC(=O)[C@]32C(=O)/C=C/C(=O)[C@@H]1O | . | . | 11.4 | 10.7 | . | / | / | / | RGS4 block valid=46.5%;M3R Ca ctr=.;M3R basal Ca ctr=17.5%
CCN(CC)C(=O)c1ccc(NC(=O)CN2CCc3cc(OC)c(OC)cc3C2)cc1 | . | . | . | . | . | / | / | /
CCOc1ccccc1N=C1SCCCN1C | . | . | . | . | . | / | / | /
CN(N)N=Nc1nc2c([nH]1)c(=O)n(C)c(=O)n2C | . | . | . | . | . | / | / | /
CN(C)P(=O)(CCl)Nc1ccccc1 (stereo unspecified) | . | . | . | . | . | / | / | /
O=c1[nH]c(=O)n(-c2ccccc2)c(O)c1/C=C1/C(c2ccccc2)=Nc2ccccc21 | 42.3 | . | 9.13 | . | . | / | / | / | RGS4 block valid=30.5%;M3R Ca ctr=.;M3R basal Ca ctr=16.0%
CN1C(=O)/C(=C\c2ccc(Br)s2)C(=O)NC1=S | . | . | 19 | . | . | / | / | / | RGS4 block valid=5.5%;M3R Ca ctr=.;M3R basal Ca ctr=.
CCC(C)N1C(=O)NC(=O)C2(Cc3c(ccc4ccccc34)N(C)C2)C1=O (stereo unspecified) | 33.5 | . | . | . | . | . | . | . | MrgX1 ag reconf=.
CCOC(C(=O)OCCCN(CC)CC)(c1ccccc1)c1ccccc1 | . | . | . | . | . | / | / | /
Cc1ccc2c(c1)CC1(CN2C)C(=O)NC(=O)N(c2cccc(C)c2C)C1=O (stereo unspecified) | . | . | . | . | . | / | / | /
